{"data": "Published values pooled from the literature", "read-out": "cell growth or viability", "note": "Each line is one published result; the experiments were not run side by side."}
{"Structure (SMILES)": "COc1cccc2c1C(=O)c1c(O)c3c(c(O)c1C2=O)C[C@@](O)(C(=O)CO)C[C@@H]3O[C@H]1C[C@H](N)[C@H](O)[C@H](C)O1", "cell line": "AGS", "method": "MTT", "time": "24 h", "IC50 [nM]": "< 625"}
{"Structure (SMILES)": "O=c1[nH]cc(S(=O)(=O)Nc2cccc(-c3nnc(-c4cccc(Cl)c4)o3)c2)c(=O)[nH]1", "cell line": "PC-9", "method": "MTT", "time": "24 h", "IC50 [nM]": 1100}
{"Structure (SMILES)": "COCCCOC(=O)[C@]1(C)CC[C@]2(C)CC[C@]3(C)C4=CC=C5C(=CC(=O)C(O)=C5C)[C@]4(C)CC[C@@]3(C)[C@@H]2C1", "cell line": "AGS", "method": "MTT", "time": "48 h", "IC50 [nM]": 390}
{"Structure (SMILES)": "C=CC(=O)Nc1cc(Nc2nccc(-c3cn(C4CC4)c4ccccc34)n2)c(OC)cc1N(C)CCN(C)C", "cell line": "PC-9", "method": "ATP luminescence", "time": "72 h", "IC50 [nM]": 4.1}
{"Structure (SMILES)": "COc1ccc(C2=N[C@@H](c3ccc(Cl)cc3)[C@@H](c3ccc(Cl)cc3)N2C(=O)N2CCNC(=O)C2)c(OC(C)C)c1", "cell line": "DU-4475", "method": "MTS", "time": "48 h", "IC50 [nM]": 4000}
{"Structure (SMILES)": "COc1cc(/C=C2\\SC(=O)NC2=O)ccc1OCc1ccc(Cl)cc1Cl", "cell line": "MEF", "method": "MTT", "time": "72 h", "IC50 [nM]": 8600}
{"Structure (SMILES)": "Cc1cccc(-n2ncc(Br)c(Br)c2=O)c1", "cell line": "PC-9", "method": "resazurin", "time": "96 h", "IC50 [nM]": 860}
{"Structure (SMILES)": "CCCCN(CCCC)C(=O)c1ncn2c(=O)n(C)nnc12", "cell line": "U-87 MG", "method": "resazurin", "time": "7 days", "IC50 [nM]": 27000}
{"Structure (SMILES)": "O=C1NC(=NCc2cccs2)S/C1=C\\c1ccc2ncccc2c1", "cell line": "EKVX", "IC50 [nM]": "> 10000"}
{"Structure (SMILES)": "CC1=C(O)C(=O)C=C2C1=CC=C1[C@@]2(C)CC[C@@]2(C)[C@@H]3C[C@](C)(C(=O)OCCCCCCO)CC[C@]3(C)CC[C@]12C", "cell line": "AGS", "method": "MTT", "time": "48 h", "IC50 [nM]": 360}
{"Structure (SMILES)": "CCN1CCN(c2ccc(Nc3cc(N(C)C(=O)Nc4c(Cl)c(OC)cc(OC)c4Cl)ncn3)cc2)CC1", "cell line": "JMSU-1", "method": "ATP luminescence", "time": "96 h", "IC50 [nM]": 25.9}
{"Structure (SMILES)": "COc1c(C)c(OC)c2c(c1C)OC(c1ccccc1)CC2=O (centres unmarked)", "cell line": "KKU-M213", "method": "SRB", "time": "72 h", "IC50 [nM]": "> 50000"}
{"Structure (SMILES)": "CC1=C(O)C(=O)C=C2C1=CC=C1[C@@]2(C)CC[C@@]2(C)[C@@H]3C[C@](C)(C(=O)OCCCBr)CC[C@]3(C)CC[C@]12C", "cell line": "AGS", "method": "MTT", "time": "48 h", "IC50 [nM]": 360}
{"Structure (SMILES)": "CCSC(=O)c1ncn2c(=O)n(C)nnc12", "cell line": "U-87 MG", "method": "resazurin", "time": "7 days", "IC50 [nM]": 64000}
{"Structure (SMILES)": "CC1=C(O)C(=O)C=C2C1=CC=C1[C@@]2(C)CC[C@@]2(C)[C@@H]3C[C@](C)(C(=O)OCCCCCO)CC[C@]3(C)CC[C@]12C", "cell line": "AGS", "method": "MTT", "time": "48 h", "IC50 [nM]": 430}
{"Structure (SMILES)": "Cc1cnc(NC2CCOCC2)nc1-n1cnc(C(=O)NC(CN)c2cc(F)cc(Cl)c2)c1 (centres unmarked)", "cell line": "JVM13", "method": "MTS", "IC50 [nM]": 2700}
{"Structure (SMILES)": "CC1=C(O)C(=O)C=C2C1=CC=C1[C@@]2(C)CC[C@@]2(C)[C@@H]3C[C@](C)(C(=O)OCCCCO)CC[C@]3(C)CC[C@]12C", "cell line": "AGS", "method": "MTT", "time": "48 h", "IC50 [nM]": 350}
{"Structure (SMILES)": "C=C(C)C(=O)Nc1ccc(-c2c(-c3ccc(Oc4nccc(C)n4)c(F)c3)c3c(N)ncnc3n2C)cc1", "cell line": "JMSU-1", "method": "ATP luminescence", "time": "96 h", "IC50 [nM]": 1060}
{"Structure (SMILES)": "CC1=C(O)C(=O)C=C2C1=CC=C1[C@@]2(C)CC[C@@]2(C)[C@@H]3C[C@](C)(C(=O)OCCCCCCCO)CC[C@]3(C)CC[C@]12C", "cell line": "AGS", "method": "MTT", "time": "48 h", "IC50 [nM]": 410}
{"Structure (SMILES)": "CC(=O)Nc1nc(C)c(-c2csc(Nc3ccccc3)n2)s1", "cell line": "MEF", "method": "MTT", "time": "72 h", "IC50 [nM]": 21400}
